Experimental findings from ChEMBL document CHEMBL1124339, “Conformationally restricted analogues of atriopeptin(103-125)amide” (J Med Chem, 1989) are described below.

The species named for assay [1] is Oryctolagus cuniculus. The assay is described as follows: Effective concentration in vasorelaxant assay; 0.05-0.3 uM. The format is functional.
For assay [2], the species on record is Oryctolagus cuniculus. In words: Relative binding potency towards vasorelaxant binding site compared to AP(103-126). In outline: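 Varied unlabeled peptide concentrations; started by adding membranes; 30 min at 25 °C. Filtration with ice-cold buffer, then gamma counting. Nonspecific binding measured with 10^-6 M unlabeled reference peptide. Specific binding fitted by nonlinear least squares.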

Assay [3] deals with Atrial natriuretic peptide receptor 3 (Oryctolagus cuniculus). The assay is described as follows: Relative binding potency towards non-vasorelaxant binding site compared to AP(103-126).
The species named for assay [4] is Oryctolagus cuniculus. In words: Effective concentration in vasorelaxation assay; 0.05-0.3 uM. The format is functional.
The species entered for assay [5] is Oryctolagus cuniculus. In words: Relative potency for vasorelaxant activity of the compound. It counts as functional.

For `CC[C@H](C)[C@@H]1NC(=O)[C@H](CCCN=C(N)N)NC(=O)[C@H](CC(=O)O)NC(=O)[C@H]([C@@H](C)CC)NC(=O)[C@H](CCCN=C(N)N)NC(=O)CNC(=O)CNC(=O)[C@H](Cc2ccccc2)NC(=O)[C@@H](NC(=O)[C@H](CO)NC(=O)[C@@H](N)CO)CSSC[C@@H](C(=O)N[C@@H](CC(N)=O)C(=O)N[C@@H](CO)C(=O)N[C@@H](Cc2ccccc2)C(=O)N[C@@H](CCCN=C(N)N)C(N)=O)NC(=O)CNC(=O)[C@H](CC(C)C)NC(=O)CNC(=O)[C@H](CO)NC(=O)[C@H](CCC(N)=O)NC(=O)[C@H](C)NC(=O)CNC1=O`, the midpoint of the response in the assay filed under Oryctolagus cuniculus [1], the EC50, lay at 50 nM. This counts as double-digit nanomolar. With `CC[C@H](C)[C@H]1NC(=O)[C@H](CCCN=C(N)N)NC(=O)[C@H](CC(=O)O)NC(=O)[C@@H]([C@@H](C)CC)NC(=O)[C@H](CCCN=C(N)N)NC(=O)[C@@H](CSCNC(C)=O)NC(=O)CNC(=O)[C@@H](Cc2ccccc2)NC(=O)[C@H](NC(=O)[C@H](CO)NC(=O)[C@@H](N)CO)CSSC[C@H](C(=O)N[C@@H](CC(N)=O)C(=O)N[C@@H](CO)C(=O)N[C@@H](Cc2ccccc2)C(=O)N[C@@H](CCCN=C(N)N)C(N)=O)NC(=O)CNC(=O)[C@@H](CC(C)C)NC(=O)CNC(=O)[C@@H](CSCNC(C)=O)NC(=O)[C@H](CCC(N)=O)NC(=O)[C@@H](C)NC(=O)CNC1=O`, the Relative potency (in the assay filed under Oryctolagus cuniculus [2]; in assay [3]) was 0.91 throughout. `CC[C@H](C)[C@@H]1NC(=O)[C@H](CCCN=C(N)N)NC(=O)[C@H](CC(=O)O)NC(=O)[C@H]([C@@H](C)CC)NC(=O)[C@H](CCCN=C(N)N)NC(=O)[C@@H](CSCNC(C)=O)NC(=O)CNC(=O)[C@H](Cc2ccccc2)NC(=O)[C@@H](NC(=O)[C@H](CO)NC(=O)[C@@H](N)CO)CSSC[C@@H](C(=O)N[C@@H](CC(N)=O)C(=O)N[C@@H](CO)C(=O)N[C@@H](Cc2ccccc2)C(=O)N[C@@H](CCCN=C(N)N)C(N)=O)NC(=O)CNC(=O)[C@H](CC(C)C)NC(=O)CNC(=O)[C@H](CO)NC(=O)[C@H](CCC(N)=O)NC(=O)[C@H](C)NC(=O)CNC1=O`: the Relative potency (in the assay listed under Oryctolagus cuniculus [2]; in assay [3]) was 4.3 throughout. As to `CC[C@H](C)[C@@H]1NC(=O)[C@H](CCCN=C(N)N)NC(=O)[C@H](CC(=O)O)NC(=O)[C@H]([C@@H](C)CC)NC(=O)[C@H](CCCN=C(N)N)NC(=O)[C@@H](CCS)NC(=O)CNC(=O)[C@H](Cc2ccccc2)NC(=O)[C@@H](NC(=O)[C@H](CO)NC(=O)[C@@H](N)CO)CSSC[C@@H](C(=O)N[C@@H](CC(N)=O)C(=O)N[C@@H](CO)C(=O)N[C@@H](Cc2ccccc2)C(=O)N[C@@H](CCCN=C(N)N)C(N)=O)NC(=O)CNC(=O)[C@H](CC(C)C)NC(=O)CNC(=O)[C@@H](CCS)NC(=O)[C@H](CCC(N)=O)NC(=O)[C@H](C)NC(=O)CNC1=O`, the values for the Relative potency (in the assay listed under Oryctolagus cuniculus [2]; in assay [3]) were 0.071 and 2.8, respectively. For the compound `CC[C@H](C)[C@H](NC(=O)[C@H](CC/N=C(/N)NO)NC(=O)[C@H](CC(=O)O)NC(=O)[C@@H](NC(=O)[C@H](CCN=C(N)N)NC(=O)[C@H](CSCNC(C)=O)NC(=O)CNC(=O)[C@H](Cc1ccccc1)NC(=O)[C@H](CSCNC(C)=O)NC(=O)[C@H](CO)NC(=O)[C@@H](N)CO)[C@@H](C)CC)C(=O)NCC(=O)N[C@@H](C)C(=O)N[C@@H](CCC(N)=O)C(=O)C1SSC[C@@H](C(=O)N[C@@H](CC(N)=O)C(=O)CN[C@@H](CO)C(=O)N[C@@H](Cc2ccccc2)C(=O)N[C@@H](CCCN=C(N)N)C(N)=O)NC(=O)CNC(=O)[C@H](CC(C)C)NC(=O)CNC(=O)[C@H]1N` (stereo in doubt; 9b), the values for the Relative potency (in the assay filed under Oryctolagus cuniculus [2]; in assay [3]) were 0.0053 and 2.2, respectively.

Take `CC[C@H](C)[C@@H]1NC(=O)[C@H](CCCN=C(N)N)NC(=O)[C@H](CC(=O)O)NC(=O)[C@H]([C@@H](C)CC)NC(=O)[C@H](CCCN=C(N)N)NC(=O)CNC(=O)CNC(=O)[C@H](Cc2ccccc2)NC(=O)[C@@H](NC(=O)[C@H](CO)NC(=O)[C@@H](N)CO)CSSC[C@@H](C(=O)N[C@@H](CC(N)=O)C(=O)N[C@@H](CO)C(=O)N[C@@H](Cc2ccccc2)C(=O)N[C@@H](CCCN=C(N)N)C(=O)N[C@@H](Cc2ccc(O)cc2)C(=O)O)NC(=O)CNC(=O)[C@H](CC(C)C)NC(=O)CNC(=O)[C@H](CO)NC(=O)[C@H](CCC(N)=O)NC(=O)[C@H](C)NC(=O)CNC1=O`: the EC50 in the assay filed under Oryctolagus cuniculus [4] worked out at 50 nM; in the assay filed under Oryctolagus cuniculus [5], 2.3 nM.

Turning to `CC[C@H](C)[C@@H]1NC(=O)[C@H](CCCN=C(N)N)NC(=O)[C@H](CC(=O)O)NC(=O)[C@H]([C@@H](C)CC)NC(=O)[C@H](CCCN=C(N)N)NC(=O)[C@@H](CCSCNC(C)=O)NC(=O)CNC(=O)[C@H](Cc2ccccc2)NC(=O)[C@H](NC(=O)[C@H](CO)NC(=O)[C@@H](N)CO)CSSC[C@H](C(=O)N[C@@H](CC(N)=O)C(=O)N[C@@H](CO)C(=O)N[C@@H](Cc2ccccc2)C(=O)N[C@@H](CCCN=C(N)N)C(N)=O)NC(=O)CNC(=O)[C@H](CC(C)C)NC(=O)CNC(=O)[C@H](CSCNC(C)=O)NC(=O)[C@H](CCC(N)=O)NC(=O)[C@H](C)NC(=O)CNC1=O`, the Relative potency (in the assay listed under Oryctolagus cuniculus [2]; in assay [3]) was 0.15 in each case. As to `CC[C@H](C)[C@@H]1NC(=O)[C@H](CCCN=C(N)N)NC(=O)[C@H](CC(=O)O)NC(=O)[C@H]([C@@H](C)CC)NC(=O)[C@H](CCCN=C(N)N)NC(=O)[C@@H](CSCNC(C)=O)NC(=O)CNC(=O)[C@H](Cc2ccccc2)NC(=O)[C@@H](NC(=O)[C@H](CO)NC(=O)[C@@H](N)CO)CSSC[C@@H](C(=O)NCC(=O)N[C@@H](CC(C)C)C(=O)NCC(=O)N[C@@H](CSCNC(C)=O)C(=O)N[C@@H](CC(N)=O)C(=O)N[C@@H](CO)C(=O)N[C@@H](Cc2ccccc2)C(=O)N[C@@H](CCCN=C(N)N)C(N)=O)NC(=O)[C@H](CCC(N)=O)NC(=O)[C@H](C)NC(=O)CNC1=O`, the Relative potency was 0.014 in the assay listed under Oryctolagus cuniculus [2] and 3.1 in assay [3]. For `CC[C@H](C)[C@@H]1NC(=O)[C@H](CCCN=C(N)N)NC(=O)[C@H](CC(=O)O)NC(=O)[C@H]([C@@H](C)CC)NC(=O)[C@H](CCCN=C(N)N)NC(=O)[C@@H](CCSCNC(C)=O)NC(=O)CNC(=O)[C@H](Cc2ccccc2)NC(=O)[C@@H](NC(=O)[C@H](CO)NC(=O)[C@@H](N)CO)CSSC[C@@H](C(=O)N[C@@H](CC(N)=O)C(=O)N[C@@H](CO)C(=O)N[C@@H](Cc2ccccc2)C(=O)N[C@@H](CCCN=C(N)N)C(N)=O)NC(=O)CNC(=O)[C@H](CC(C)C)NC(=O)CNC(=O)[C@@H](CCSCNC(C)=O)NC(=O)[C@H](CCC(N)=O)NC(=O)[C@H](C)NC(=O)CNC1=O`, the Relative potency (in the assay filed under Oryctolagus cuniculus [2]; in assay [3]) was 0.84 each time.

With `CC[C@H](C)[C@H]1NC(=O)[C@H](CCCN=C(N)N)NC(=O)[C@H](CC(=O)O)NC(=O)[C@@H]([C@@H](C)CC)NC(=O)[C@H](CCCN=C(N)N)NC(=O)CNC(=O)CNC(=O)[C@@H](Cc2ccccc2)NC(=O)[C@H](NC(=O)[C@H](CO)NC(=O)[C@@H](N)CO)CSSC[C@H](C(=O)N[C@@H](CC(N)=O)C(=O)N[C@@H](CO)C(=O)N[C@@H](Cc2ccccc2)C(=O)N[C@@H](CCCN=C(N)N)C(N)=O)NC(=O)CNC(=O)[C@@H](CC(C)C)NC(=O)CNC(=O)[C@@H](CO)NC(=O)[C@H](CCC(N)=O)NC(=O)[C@@H](C)NC(=O)CNC1=O`, the Relative potency (in the assay listed under Oryctolagus cuniculus [2]; in assay [3]) was 3.2 throughout.

Broadly, the EC50 is the concentration needed to bring the measured effect to its halfway point. A lower EC50 goes with higher potency in that assay.
